Experimental findings from ChEMBL document CHEMBL1125376, “Class III antiarrhythmic activity of novel substituted 4-[(methylsulfonyl)amino]benzamides and sulfonamides” (J Med Chem, 1992) are described below.

Each structure is given as a SMILES string.

Data set [1] deals with Canis familiaris. Kind of data set: Ventricular effective refractory period, after intravenous administration in open-chest anesthetized dogs at dose of 0.5 mg/kg. In kind it is functional, Canis lupus familiaris, Heart. Conditions: dose 10.0 mg/kg, in the assay text read “10.0 mg/kg” for “0.5 mg/kg”. The method, boiled down: (§1)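 Mongrel dogs, pentobarbital-anesthetized (30 mg/kg iv plus 5 mg/kg per h), open chest. Compound given iv. Atrial and ventricular effective refractory periods and conduction times measured during pacing at 300 ms, along with heart rate and mean arterial pressure. Two doses per compound, chosen from dose-response runs. Values are % change from predrug, mean ± SE.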

The test system of data set [2] is Canis familiaris. The data set can be described thus: Mean arterial pressure, after intravenous administration in open-chest anesthetized dogs at dose of 0.05 mg/kg. In kind it is functional, Canis lupus familiaris, Artery. Conditions: dose 5.0 mg/kg, in the assay text read “5.0 mg/kg” for “0.05 mg/kg”. The method, boiled down: as §1
The test system of data set [3] is Canis familiaris. The data set can be described thus: Atrial conduction time, after intravenous administration in open-chest anesthetized dogs at dose of 10.0 mg/kg.
Data set [4] concerns Canis familiaris. The data set can be described thus: Ventricular effective refractory period, after intravenous administration in open-chest anesthetized dogs at dose of 0.05 mg/kg. In kind it is functional, Canis lupus familiaris, Heart. The settings on record: dose 5.0 mg/kg, in the assay text read “5.0 mg/kg” for “0.05 mg/kg”. Put shortly:
as §1

For data set [5], the species on record is Canis familiaris. Kind of data set: Effect on the transmembrane potential of dog Purkinje fibers paced at a basic cycle length of stimulation of 1000 ms, repolarization time to -60 mV. The settings on record: Canis lupus familiaris; Purkinje fiber. In kind it is functional. The method, boiled down:
(§2)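 Purkinje fiber bundles were taken from pentobarbital-anesthetized mongrel dogs. They were superfused at 37.5-38.0 °C with Tyrode's (mM: NaCl 138, KCl 4, CaCl2 2, NaHCO3 24, MgCl2 0.5, Na2HPO4 1.8, dextrose 5) gassed with 95% O2-5% CO2, pH 7.3-7.4. Stimulation used 2.0 ms pulses at twice threshold. Fibers were equilibrated ≥1 h before drug. Action potentials were recorded at 4-6 sites and averaged per fiber.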

The species named for data set [6] is Canis familiaris. Kind of data set: Effect on the transmembrane potential of dog Purkinje fibers paced at a basic cycle length of stimulation of 1000 ms, repolarization time to -60 mV, at a concentration of 0.3 uM. In kind it is functional. Conditions: Canis lupus familiaris, Purkinje fiber. Put shortly: as §2
Data set [7] deals with Canis familiaris. The data set can be described thus: Atrial effective refractory period, after intravenous administration in open-chest anesthetized dogs at dose of 10.0 mg/kg.
For data set [8], the system named is Canis familiaris. Kind of data set: Ventricular conduction time, after intravenous administration in open-chest anesthetized dogs at dose of 0.5 mg/kg. Format: functional, Canis lupus familiaris, Heart. The settings on record: dose 10.0 mg/kg, in the assay text read “10.0 mg/kg” for “0.5 mg/kg”. Put shortly:
as §1

The species named for data set [9] is Canis familiaris. The data set can be described thus: Effect on the transmembrane potential of dog Purkinje fibers paced at a basic cycle length of stimulation of 300 ms, repolarization time to -60 mV. Format: functional. The settings on record: Canis lupus familiaris; Purkinje fiber. Put shortly: as §2
Data set [10] relates to Canis familiaris. Kind of data set: Heart rate, after intravenous administration in open-chest anesthetized dogs at dose of 0.5 mg/kg. In kind it is functional, Canis lupus familiaris. Conditions: dose 10.0 mg/kg, in the assay text read “10.0 mg/kg” for “0.5 mg/kg”. The method, boiled down: as §1
The subject of data set [11] is Canis familiaris. Kind of data set: Mean arterial pressure, after intravenous administration in open-chest anesthetized dogs at dose of 0.5 mg/kg. In kind it is functional, Canis lupus familiaris, Artery. The settings on record: dose 10.0 mg/kg, in the assay text read “10.0 mg/kg” for “0.5 mg/kg”. Put shortly:
as §1

For data set [12], the system named is Canis familiaris. The data set can be described thus: Heart rate, after intravenous administration in open-chest anesthetized dogs at dose of 0.05 mg/kg. Conditions: dose 5.0 mg/kg, in the assay text read “5.0 mg/kg” for “0.05 mg/kg”. Format: functional, Canis lupus familiaris. The method, boiled down:
as §1

The nature of data set [13]: Maximum rate of depolarization of the upstroke of the action potentia at 3 uM concentration. Put shortly:
(§3)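 Purkinje fiber bundles from pentobarbital-anesthetized mongrel dogs, superfused at 37.5-38.0 °C with Tyrode's solution (95% O2-5% CO2, pH 7.3-7.4). Stimulation with 2.0 ms square pulses at 2× threshold. Fibers equilibrated at least 1 h before drug. Action potentials recorded at four to six sites, control vs drug, and averaged per fiber.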

Data set [14] is described as follows: Maximum rate of depolarization of the upstroke of the action potential at 3 uM concentration. Also noted: unit not given beside the values. Put shortly:
as §3

The species entered for data set [15] is Canis familiaris. Kind of data set: Effect on the transmembrane potential of dog Purkinje fibers paced at a basic cycle length of stimulation of 300 ms, repolarization time to -60 mV at 3 uM concentration. In kind it is functional. The settings on record: Canis lupus familiaris, Purkinje fiber. The method, boiled down:
as §2

For data set [16], the species on record is Canis familiaris. Kind of data set: Effect on the transmembrane potential of dog Purkinje fibers paced at a basic cycle length of stimulation of 1000 ms, repolarization time to -60 mV at 3 uM concentration. In kind it is functional. The settings on record: Canis lupus familiaris, Purkinje fiber. The method, boiled down:
as §2

The test system of data set [17] is Canis familiaris. Kind of data set: Effect on atrial effective refractory period, after intravenous administration in open-chest anesthetized dogs at dose of 1.0 mg/kg. Format: functional, Canis lupus familiaris, Cardiac atrium.
The test system of data set [18] is Canis familiaris. The data set can be described thus: Effect on atrial conduction time, after intravenous administration in open-chest anesthetized dogs at dose of 1.0 mg/kg. Format: functional, Canis lupus familiaris, Cardiac atrium.
Data set [19] has as its system Canis familiaris. Kind of data set: Effect on mean arterial pressure, after intravenous administration in open-chest anesthetized dogs at dose of 1.0 mg/kg. In kind it is functional, Canis lupus familiaris, Artery.
The test system of data set [20] is Canis familiaris. The data set can be described thus: Effect on ventricular conduction time, after intravenous administration in open-chest anesthetized dogs at dose of 1.0 mg/kg. In kind it is functional, Canis lupus familiaris, Cardiac ventricle.
The test system of data set [21] is Canis familiaris. The data set can be described thus: Effect on ventricular effective refractory period, after intravenous administration in open-chest anesthetized dogs at dose of 5.0 mg/kg. Format: functional, Canis lupus familiaris, Cardiac ventricle. Put shortly:
as §1

The test system of data set [22] is Canis familiaris. Kind of data set: Effect on heart rate, after intravenous administration in open-chest anesthetized dogs at dose of 1.0 mg/kg. Format: functional, Canis lupus familiaris.
Data set [23] relates to Canis familiaris. Kind of data set: Effect on ventricular effective refractory period, after intravenous administration in open-chest anesthetized dogs at dose of 1.0 mg/kg. Format: functional, Canis lupus familiaris, Cardiac ventricle. The method, boiled down:
as §1

For data set [24], the system named is Canis familiaris. The data set can be described thus: Effect on atrial conduction time, after intravenous administration in open-chest anesthetized dogs at dose of 5.0 mg/kg. Format: functional, Canis lupus familiaris, Cardiac atrium.
Data set [25] relates to Canis familiaris. The data set can be described thus: Effect on ventricular conduction time, after intravenous administration in open-chest anesthetized dogs at dose of 5.0 mg/kg. In kind it is functional, Canis lupus familiaris, Cardiac ventricle.
In data set [26] the test system is Canis familiaris. The data set can be described thus: Effect on mean arterial pressure, after intravenous administration in open-chest anesthetized dogs at dose of 5.0 mg/kg. In kind it is functional, Canis lupus familiaris, Artery.
Data set [27] relates to Canis familiaris. The data set can be described thus: Effect on heart rate, after intravenous administration in open-chest anesthetized dogs at dose of 5.0 mg/kg. In kind it is functional, Canis lupus familiaris.
Data set [28] relates to Canis familiaris. The data set can be described thus: Effect on atrial effective refractory period, after intravenous administration in open-chest anesthetized dogs at dose of 5.0 mg/kg. Format: functional, Canis lupus familiaris, Cardiac atrium.
Data set [29] relates to Canis familiaris. Kind of data set: Effect on ventricular effective refractory period, after intravenous administration in open-chest anesthetized dogs at dose of 2.5 mg/kg. Format: functional, Canis lupus familiaris, Cardiac ventricle. Put shortly: as §1
Data set [30] has as its system Canis familiaris. Kind of data set: Effect on atrial effective refractory period, after intravenous administration in open-chest anesthetized dogs at dose of 2.5 mg/kg. Format: functional, Canis lupus familiaris, Cardiac atrium.
Data set [31] relates to Canis familiaris. Kind of data set: Effect on mean arterial pressure, after intravenous administration in open-chest anesthetized dogs at dose of 2.5 mg/kg. Format: functional, Canis lupus familiaris, Artery.
In data set [32] the test system is Canis familiaris. The data set can be described thus: Effect on ventricular conduction time, after intravenous administration in open-chest anesthetized dogs at dose of 2.5 mg/kg. Format: functional, Canis lupus familiaris, Cardiac ventricle.
Data set [33] has as its system Canis familiaris. The data set can be described thus: Effect on atrial conduction time, after intravenous administration in open-chest anesthetized dogs at dose of 2.5 mg/kg. Format: functional, Canis lupus familiaris, Cardiac atrium.
In data set [34] the test system is Canis familiaris. Kind of data set: Effect on heart rate, after intravenous administration in open-chest anesthetized dogs at dose of 2.5 mg/kg. Format: functional, Canis lupus familiaris.

Regarding `CN(CCN1CCn2c1nc1ccccc12)S(=O)(=O)c1ccc(NS(C)(=O)=O)cc1.Cl`, the Change is 19% in data set [1]; -9% in data set [2]; 3% in [3]; 18% in data set [4]; 66% in data set [7]; -5% in data set [8]. The figures for the Change in data set [10], in [11] and in data set [12] were -24%, -8% and -15%, respectively. Moreover, the APD60 in data set [5] was 30; in data set [6] it was 30; in data set [9], 16.

Take `CN(CCNc1nc2ccccc2n1C)S(=O)(=O)c1ccc(NS(C)(=O)=O)cc1.Cl`: the figures for the Vmax in data set [13] and in [14] were 6 and 1, respectively. Also, the figures for the APD60 in [15] and in data set [16] were 19 and 67, respectively.

In the case of `Cl.Cn1c(N2CCN(S(=O)(=O)c3ccc(NS(C)(=O)=O)cc3)CC2)nc2ccccc21`, the Change in data set [17] is recorded as 22%; in data set [18], 3%; in [19], 2%; in [20], -4%; in [21], 25%; in data set [22], -17%. Also, the Change is on record as 13% in data set [23]; -3% in data set [24]; 2% in [25]; 3% in data set [26]; -37% in data set [27]; 40% in [28]. In addition, the APD60 worked out at 36 in [15] and 57 in data set [16].

Consider `CN(CCN(C)S(=O)(=O)c1ccc(NS(C)(=O)=O)cc1)c1ncc2ccccc2n1`, for which the APD60 in data set [5] came to 29; in data set [9], 18.

With `CN(CCNS(=O)(=O)c1ccc(NS(C)(=O)=O)cc1)c1nc2ccccc2n1C.Cl`, the APD60 in [15] was found to be 16; in data set [16], 50.

For the compound `CN(CCN(C)c1ccc2ccccc2n1)C(=O)c1ccc(NS(C)(=O)=O)cc1`, the APD60 in data set [5] came to 36; in data set [9] it was 17.

For the compound `CC(C)NCC(O)c1ccc(NS(C)(=O)=O)cc1` (stereo not given) [SOTALOL], the Change is given as 19% in data set [29]; 42% in data set [30]; -16% in data set [31]; -1% in data set [32]; 25% in data set [21]; -5% in data set [33]. In addition, the Change is listed as -7% in data set [24]; -1% in data set [25]; -27% in [34]; -17% in data set [26]; -28% in data set [27]; 57% in [28]. The APD60 in [5] stood at 56; in data set [9], 18.
